Results gathered from unrelated publications.
Each line is one published result; the experiments were not run side by side.
Target: Epithelial discoidin domain-containing receptor 1 (DDR1, Homo sapiens, UniProt Q08345)

SMILES | observed | method | tested at | remaining binding [%]
CN(CCCC(F)(F)F)c1nccc(-c2cnn3ncccc23)n1 | binding |  | 1 µM | 100
CC(C)(O)c1cncc(-c2nc3ccc(F)cc3n2C2CC2)c1 | cell-free assay | competition with immobilised ligand | 1 µM | 100
C[C@@H]1CCN(c2nccc(-c3cnn4ncccc34)n2)C1 | binding |  | 1 µM | 100
CCCOc1ccc([C@H]2[C@H](C(=O)O)[C@@H](c3ccc4c(c3)OCO4)CN2CC(=O)Nc2c(CC)cccc2CC)cc1 | cell-free assay | competition with immobilised ligand | 1 µM | 100
COc1cnc(Nc2cccc(S(N)(=O)=O)c2)nc1N1CCN(c2ccccc2)C(=O)C1 | binding | competition with immobilised ligand | 1 µM | 100
FC(F)(F)Oc1cccc(-c2cnc3ccc(-c4ccncc4)nn23)c1 | cell-free assay | competition with immobilised ligand | 5 µM | 48
C=CC(=O)N1CCC(C(=O)NCC(=O)N2CCN(c3nc(-c4cnc(N)nc4C(F)F)nc(N4CCOCC4)n3)CC2)CC1 | binding | competition with immobilised ligand | 1 µM | 100
O=C(NCCCN1CCOCC1)c1ccc(Nc2nccc(-c3cc4ccccc4s3)n2)cc1 | binding | competition with immobilised ligand | 1 µM | 20
Cc1cnn2ncc(-c3ccnc(N(C)C)n3)c2c1 | binding |  | 1 µM | 100
COc1ncc2cc3ccccc3nc2c1C#N | cell-free assay | competition with immobilised ligand | 5 µM | 85
N[C@H]1CCN(c2nccc(-c3cnn4ncccc34)n2)C1 | binding |  | 1 µM | 100
Nc1ncc2c(n1)-c1c([nH]c3ccc(C#CC4CC4)cc13)CCCC2 | binding | competition with immobilised ligand | 1 µM | 100
O=C(NCCCN1CCOCC1)c1ccc(Nc2ncc(Cl)c(-c3ccc(Cl)s3)n2)cc1 | binding | competition with immobilised ligand | 1 µM | 84
FC(F)(F)c1ccc2c(c1)nc(-c1cccnc1)n2C1CC1 | cell-free assay | competition with immobilised ligand | 1 µM | 100
O=C(c1ccc(Nc2ncc(Cl)c(-c3cc4ccccc4s3)n2)cc1)N1CCC(N2CCCC2)CC1 | binding | competition with immobilised ligand | 1 µM | 0.4
O=C(O)c1cc(-c2ccc(C3CCNCC3)cc2)c2ccc(-c3ccc(C(F)(F)F)cc3)cc2c1 | cell-free assay | competition with immobilised ligand | 1 µM | 100
O=C(Nc1c[nH]nc1C(=O)NC1CCNCC1)c1cc(F)cc(F)c1 | binding | competition with immobilised ligand | 1 µM | 100
CC1CCCN1c1nccc(-c2cnn3ncccc23)n1 (stereo not drawn) | binding |  | 1 µM | 94
CS(=O)(=O)c1cc(C2(NC(=O)c3cncc4c3cnn4-c3ccc(F)cc3)CC2)ccn1 | cell-free assay | competition with immobilised ligand | 1 µM | 100
CN(c1nccc(-c2cnn3ncccc23)n1)C1CC1 | binding |  | 1 µM | 80
O=c1nc(-c2ccccn2)sc2ccccc12 | cell-free assay | competition with immobilised ligand | 1 µM | 85
